Reference: ChEMBL document CHEMBL4673255, “Acylated 1H-1,2,4-Triazol-5-amines Targeting Human Coagulation Factor XIIa and Thrombin: Conventional and Microscale Synthesis, Anticoagulant Properties, and Mechanism of Action” (J Med Chem, 2020)

How the values were obtained:
Coagulation factor XII = molecular target: T1, Coagulation factor XII (Homo sapiens, UniProt P00748); assay: Inhibition of human coagulation factor XIIA using Boc-Gln-Gly-Arg-AMC as fluorogenic substrate measured at 1 min interval for 1 hr by fluorometric assay
T1 sequence (P00748 whole entry): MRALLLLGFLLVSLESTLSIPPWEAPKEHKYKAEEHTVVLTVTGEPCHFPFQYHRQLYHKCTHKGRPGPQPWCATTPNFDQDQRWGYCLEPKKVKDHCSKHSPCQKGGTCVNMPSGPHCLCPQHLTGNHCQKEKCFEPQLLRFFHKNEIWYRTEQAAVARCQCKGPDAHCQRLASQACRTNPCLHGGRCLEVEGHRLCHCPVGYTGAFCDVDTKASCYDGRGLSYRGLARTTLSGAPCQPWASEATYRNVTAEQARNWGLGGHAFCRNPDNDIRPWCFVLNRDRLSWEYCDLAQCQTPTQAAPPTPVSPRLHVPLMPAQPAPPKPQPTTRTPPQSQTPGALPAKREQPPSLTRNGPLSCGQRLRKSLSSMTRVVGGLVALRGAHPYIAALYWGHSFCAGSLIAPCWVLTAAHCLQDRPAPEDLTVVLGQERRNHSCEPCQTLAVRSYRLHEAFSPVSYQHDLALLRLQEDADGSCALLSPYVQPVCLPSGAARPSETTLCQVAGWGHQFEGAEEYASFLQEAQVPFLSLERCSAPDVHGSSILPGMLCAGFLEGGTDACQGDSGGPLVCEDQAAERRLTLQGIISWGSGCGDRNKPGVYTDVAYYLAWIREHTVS

[1] = Inhibition of porcine trypsin using Z-Gly-Gly-Arg-AMC as fluorogenic substrate measured at 1 min interval for 1 hr by fluorometric assay; set-up: species or system Sus scrofa
Blood [2] = assay: Anticoagulant activity in human blood assessed as increase in activated partial thromboplastin time at 300 uM incubated for 1 min by aPTT reagent based assay relative to control; assay type: functional
Method in brief: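 Compounds were tested at 300 µM, and the increase was expressed relative to DMSO. The doubling concentration (EC2×) is the concentration prolonging aPTT twofold. At least triplicate, mean ± SD.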

[3] = molecular target: T2, Coagulation factor XII (Homo sapiens) (UniProt P00748); assay: Inhibition of human coagulation factor XIIA in presence of Boc-Gln-Gly-Arg-AMC as fluorogenic substrate at 1 uM measured at 1 min interval for 1 hr by fluorometric assay relative to control
T2 sequence (whole entry): T1 sequence (P00748 whole entry)
Method in brief: (§1)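 Screening of crude microscale amide-coupling products. Conversion was measured by 1H NMR and product content normalised to 76 µmol/L in DMSO, then tested at 1 µM and 100 nM in the fluorogenic FXIIa or thrombin assay. A 0-conversion reaction served as blank. Percent inhibition is from triplicates.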

Prothrombin [4] = molecular target: T3, Prothrombin (Homo sapiens, UniProt P00734); assay: Inhibition of human coagulation factor alpha-thrombin using Boc-Val-Pro-Arg-AMC as fluorogenic substrate measured at 1 min interval for 1 hr by fluorometric assay
Blood [5] = assay: Effect on blood coagulation in human blood assessed as increase in prothrombin time at 300 uM incubated for 3 mins followed by CaCl2 addition by PT reagent based assay relative to control; assay type: ADME, tissue-based; settings: 0.05 h
Method in brief: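 Clotting was started with PT reagent already containing CaCl2, prewarmed to 37 °C, and clotting time was recorded. Increase is given relative to DMSO; at least triplicate, mean ± SD.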

Coagulation factor X = Coagulation factor X (Homo sapiens, UniProt P00742); assay: Inhibition of human coagulation factor Xa using Boc-Ile-Glu-Gly-Arg-AMC as fluorogenic substrate measured at 1 min interval for 1 hr by fluorometric assay
Sequence of Coagulation factor X (P00742 41-179 limits assumed): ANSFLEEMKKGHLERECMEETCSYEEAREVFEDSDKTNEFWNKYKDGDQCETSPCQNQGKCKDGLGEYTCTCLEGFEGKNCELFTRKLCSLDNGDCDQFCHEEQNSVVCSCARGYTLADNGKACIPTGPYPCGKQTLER
Sequence of Coagulation factor X (P00742 235-488 limits assumed): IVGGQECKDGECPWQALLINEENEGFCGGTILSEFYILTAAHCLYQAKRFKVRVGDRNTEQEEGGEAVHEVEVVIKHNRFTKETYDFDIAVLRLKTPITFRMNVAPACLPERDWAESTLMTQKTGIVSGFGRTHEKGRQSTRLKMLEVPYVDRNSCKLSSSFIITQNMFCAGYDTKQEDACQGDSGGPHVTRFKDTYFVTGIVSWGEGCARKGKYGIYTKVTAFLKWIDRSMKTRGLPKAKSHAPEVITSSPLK

Plasma [6] = assay: (§2) Anticoagulant activity in human platelet-rich plasma assessed as reduction in TF-induced thrombin generation by measuring Tmax of clotting time at 100 uM preincubated for 15 mins followed by TF addition by Z-Gly-Gly-Arg-AMC substrate based calibrated automated thrombography (reference value: 8.1 +/- 0.6 min); assay type: functional, cell-free
Method in brief: (§3)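 Tissue-factor-triggered homogeneous thrombin generation followed by fluorogenic substrate cleavage. Read-outs: clotting time (T1/2), peak amplitude (Amax, AU/L), time to peak (Tmax) and ETP (AU·min/L). DMSO and buffer served as controls. n = 3, mean ± SD.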

Plasma kallikrein = Plasma kallikrein (Homo sapiens, UniProt P03952); assay: Inhibition of human kallikrein using Mes-dArg-Pro-Arg-AMC as fluorogenic substrate measured at 1 min interval for 1 hr by fluorometric assay
Sequence of Plasma kallikrein (P03952 20-390 limits assumed): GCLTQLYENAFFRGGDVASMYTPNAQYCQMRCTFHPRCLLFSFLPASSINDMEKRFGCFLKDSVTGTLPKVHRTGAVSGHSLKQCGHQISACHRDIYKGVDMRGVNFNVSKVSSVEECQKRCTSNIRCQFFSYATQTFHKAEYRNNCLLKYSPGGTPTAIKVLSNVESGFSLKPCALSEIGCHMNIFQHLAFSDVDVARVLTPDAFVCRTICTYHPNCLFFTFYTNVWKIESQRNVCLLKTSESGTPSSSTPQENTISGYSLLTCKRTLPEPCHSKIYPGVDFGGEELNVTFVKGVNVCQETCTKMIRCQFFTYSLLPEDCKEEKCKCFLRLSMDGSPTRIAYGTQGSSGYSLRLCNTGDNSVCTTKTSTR
Sequence of Plasma kallikrein (P03952 391-638 limits assumed): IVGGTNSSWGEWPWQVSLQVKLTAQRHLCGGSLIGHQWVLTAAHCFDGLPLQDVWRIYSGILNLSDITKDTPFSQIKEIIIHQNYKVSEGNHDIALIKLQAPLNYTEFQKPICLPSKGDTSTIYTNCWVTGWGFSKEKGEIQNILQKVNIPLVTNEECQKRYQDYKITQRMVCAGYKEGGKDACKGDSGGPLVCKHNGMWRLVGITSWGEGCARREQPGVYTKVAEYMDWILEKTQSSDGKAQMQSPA

Plasminogen = Plasminogen (Homo sapiens, UniProt P00747); assay: Inhibition of human plasmin using Mes-dArg-Phe-Arg-AMC as fluorogenic substrate measured at 1 min interval for 1 hr by fluorometric assay
Sequence of Plasminogen (P00747 97-580 limits assumed): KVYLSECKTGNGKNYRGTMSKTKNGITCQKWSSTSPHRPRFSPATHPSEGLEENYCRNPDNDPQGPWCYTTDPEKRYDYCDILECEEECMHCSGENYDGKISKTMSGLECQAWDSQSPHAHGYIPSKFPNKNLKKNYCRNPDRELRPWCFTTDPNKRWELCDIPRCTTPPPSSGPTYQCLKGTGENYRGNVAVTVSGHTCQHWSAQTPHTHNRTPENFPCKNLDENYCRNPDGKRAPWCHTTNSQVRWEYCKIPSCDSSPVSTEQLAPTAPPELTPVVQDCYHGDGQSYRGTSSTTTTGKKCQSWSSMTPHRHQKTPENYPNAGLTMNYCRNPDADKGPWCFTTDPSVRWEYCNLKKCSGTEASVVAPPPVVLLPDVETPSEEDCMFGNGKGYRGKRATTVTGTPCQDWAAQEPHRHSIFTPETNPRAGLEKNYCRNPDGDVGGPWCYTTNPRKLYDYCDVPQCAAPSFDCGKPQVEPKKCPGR
Sequence of Plasminogen (P00747 581-810 limits assumed): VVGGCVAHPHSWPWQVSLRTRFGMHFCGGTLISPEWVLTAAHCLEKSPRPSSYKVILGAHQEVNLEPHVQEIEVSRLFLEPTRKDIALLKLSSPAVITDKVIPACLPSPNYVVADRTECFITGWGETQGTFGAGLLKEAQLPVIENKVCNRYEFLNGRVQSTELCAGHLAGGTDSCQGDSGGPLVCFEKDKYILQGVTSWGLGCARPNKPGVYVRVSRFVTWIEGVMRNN

Plasma [7] = assay: as §2, with “endogenous thrombin potential” for “Tmax of clotting time”, “1203” for “8.1”, “44 AU.min/L)” for “0.6 min)”; assay type: functional; settings: 0.25 h; method in brief: as §3
Plasma [8] = assay: Anticoagulant activity in human platelet-rich plasma assessed as reduction in TF-induced thrombin generation by measuring half life of clotting time at 100 uM preincubated for 15 mins followed by TF addition by Z-Gly-Gly-Arg-AMC substrate based calibrated automated thrombography (Rvb= 3 +/- 0.5 min); assay type: functional, cell-free; method in brief: as §3
Plasma [9] = assay: as §2, with “amplitude” for “Tmax”, “thrombin peak” for “clotting time”, “63” for “8.1”, “3.7 AU/L)” for “0.6 min)”; assay type: functional; settings: 0.25 h; method in brief: as §3
[10] = molecular target: Urokinase-type plasminogen activator (Homo sapiens, UniProt P00749); assay: Inhibition of human uPA using Tos-Gly-Pro-Arg-AMC as fluorogenic substrate measured at 1 min interval for 1 hr by fluorometric assay
Coagulation factor XI = Coagulation factor XI (Homo sapiens, UniProt P03951); assay: Inhibition of human coagulation factor XIA using Mes-dArg-Pro-Arg-AMC as fluorogenic substrate measured at 1 min interval for 1 hr by fluorometric assay
Sequence of Coagulation factor XI (P03951 19-387 limits assumed): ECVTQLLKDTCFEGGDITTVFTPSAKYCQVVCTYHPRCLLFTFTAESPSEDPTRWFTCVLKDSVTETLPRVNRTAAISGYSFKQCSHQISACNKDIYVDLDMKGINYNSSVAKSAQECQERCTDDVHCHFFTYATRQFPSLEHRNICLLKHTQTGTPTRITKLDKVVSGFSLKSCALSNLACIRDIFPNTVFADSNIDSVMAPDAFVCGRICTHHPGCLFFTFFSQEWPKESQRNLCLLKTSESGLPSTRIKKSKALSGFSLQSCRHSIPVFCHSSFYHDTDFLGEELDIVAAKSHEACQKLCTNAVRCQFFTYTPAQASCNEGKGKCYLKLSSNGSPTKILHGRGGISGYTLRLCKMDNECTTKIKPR
Sequence of Coagulation factor XI (P03951 388-625 limits assumed): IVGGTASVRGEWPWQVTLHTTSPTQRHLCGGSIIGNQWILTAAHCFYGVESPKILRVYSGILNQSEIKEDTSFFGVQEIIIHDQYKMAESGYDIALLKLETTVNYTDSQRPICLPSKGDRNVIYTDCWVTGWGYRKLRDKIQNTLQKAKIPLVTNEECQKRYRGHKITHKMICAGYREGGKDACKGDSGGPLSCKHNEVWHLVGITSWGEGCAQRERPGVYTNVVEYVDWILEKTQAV

Homo sapiens = species: Homo sapiens; assay: Selectivity index, ratio of IC50 for inhibition of human coagulation factor alpha-thrombin using Boc-Val-Pro-Arg-AMC as fluorogenic substrate to IC50 for inhibition of human coagulation factor XIIA using Boc-Gln-Gly-Arg-AMC as fluorogenic substrate incubated for 1 hr by fluorometric assay
[11] = molecular target: T2, Coagulation factor XII (Homo sapiens); assay: Binding affinity to human plasma coagulation factor XIIA assessed as compound-adduct formation by measuring change in molecular mass at molar ratio of 1:20 measured after 4 mins by SEC/ESI-TOF mass spectra analysis; assay type: cell-free
Method in brief: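 β-FXIIa incubated with inhibitor at a 1:20 molar ratio, then size-exclusion chromatography coupled to ESI-MS to measure the mass of enzyme–inhibitor complexes. Further runs checked complex stability to probe reversibility.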

[12] = molecular target: T2, Coagulation factor XII (Homo sapiens); assay: Inhibition of human coagulation factor XIIA using Boc-Gln-Gly-Arg-AMC as fluorogenic substrate at 100 nM measured at 1 min interval for 1 hr by fluorometric assay relative to control; method in brief: as §1
Prothrombin [13] = molecular target: T3, Prothrombin; assay: Inhibition of human coagulation factor thrombin using Boc-Val-Pro-Arg-AMC as fluorogenic substrate at 100 nM measured at 1 min interval for 1 hr by fluorometric assay relative to control; method in brief: as §1

| Structure (SMILES) | IC50 (Coagulation factor XII) [µM] | IC50 [1] [µM] | Activity (Blood [2]) [%] | inhibition [3] [%] | IC50 (Prothrombin [4]) [µM] | Activity (Blood [5]) [%] | IC50 (Coagulation factor X) [µM] | other results |
| --- | --- | --- | --- | --- | --- | --- | --- | --- |
| CCc1ccc(C(=O)n2nc(-c3ccccn3)nc2N)cc1 | 0.162 | > 5 | 114 | 85 | 0.308 | 6 | > 5 |  |
| Nc1nc(Nc2cccnc2)nn1C(=O)c1ccccc1 | > 5 | > 5 | 1 |  | > 8 | 2 | > 5 |  |
| Nc1nc(-c2ccccn2)nn1C(=O)c1ccco1 | 0.968 | > 5 |  | 54 | 1.77 |  | > 5 |  |
| Nc1n[nH]c(-c2ccccc2)n1 | > 5 | > 5 |  |  | > 5 |  | > 5 |  |
| Cc1cccc(C(=O)n2nc(-c3ccccn3)nc2N)c1 | 0.093 | > 5 | 124 | 83 | 0.086 | 12 | > 5 |  |
| Nc1nc(-c2ccccn2)nn1C(=O)c1ccc(C(F)(F)F)cc1 | 3.21 | > 5 | 40 | 14 | 4.57 | 8 | > 5 |  |
| CCOc1ccc(Nc2nc(N)n(C(=O)c3ccccc3)n2)cc1 | > 1 | > 5 |  |  | > 5 |  | > 5 |  |
| Nc1nc(-c2ccccn2)nn1C(=O)c1ccc([N+](=O)[O-])cc1 | 5.93 |  | 35 | 29 | > 5 | 3 | > 5 |  |
| COc1ccc(C(=O)n2nc(-c3ccccn3)nc2N)cc1 | 0.291 | > 5 | 108 | 80 | 0.329 | 14 | > 5 |  |
| Nc1nc(-c2ccncc2)nn1C(=O)c1ccccc1 | 0.106 | > 5 | 80 |  | 0.962 | 2 | > 5 |  |
| Nc1n[nH]c(-c2ccncc2)n1 | > 5 | > 5 | 5 |  | > 5 | 1 | > 5 |  |
| Nc1nc(-c2ccncc2)nn1C(=O)C1CCCCC1 | > 1 | > 5 | 10 |  | > 5 | 7 | > 5 |  |
| Nc1nc(-c2ccccn2)nn1C(=O)C1CCCCC1 | > 1 | > 5 |  | 11 | > 5 |  | > 5 |  |
| Nc1nc(-c2ccccn2)nn1C(=O)Cc1ccccc1 | 0.21 | > 5 |  | 87 | 0.509 |  | > 5 |  |
| Cc1ccc(S(=O)(=O)n2nc(-c3ccncc3)nc2N)cc1 | > 1 | > 5 | 5 |  | > 5 | 2 | > 5 |  |
| [H]/N=C(/N)c1ccc(NCc2nc3cc(C(=O)N(CCC(=O)O)c4ccccn4)ccc3n2C)cc1 [DABIGATRAN] | > 33 |  |  |  |  | 539 |  |  |
| Nc1nc(-c2ccccn2)nn1C(=O)/C=C/c1ccccc1 | 9.82 | > 5 |  | 21 | 1.56 |  | > 5 |  |
| Nc1nc(-c2ccccn2)nn1C(=O)C1CCOCC1 | 12.1 | > 5 |  | 1 | > 5 |  | > 5 |  |
| Nc1nc(-c2ccccn2)nn1C(=O)CNC(=O)c1ccccc1 | 13.2 | > 5 | -2 | 20 | > 132 | 3 | > 5 |  |
| Nc1n[nH]c(-c2ccccn2)n1 | > 5 | > 5 |  |  | > 5 |  | > 5 |  |
| Cc1ccc(C(=O)n2nc(-c3ccccn3)nc2N)cc1C | 0.091 | > 5 | 227 | 92 | 0.057 | 48 | > 5 | Tmax (Plasma [6]): 8.8 min; IC50 (Plasma kallikrein): > 5 µM; IC50 (Plasminogen): 25.8 µM; Activity (Plasma [7]): 370 AU.min/L; T1/2 (Plasma [8]): 3.8 min; Activity (Plasma [9]): 16.9 AU/L; IC50 [10]: 2.94 µM; IC50 (Coagulation factor XI): > 5 µM |
| Nc1nc(-c2ccccc2)nn1C(=O)c1ccccc1 | 0.539 | > 5 | 29 |  | 1.24 | 5 | > 5 |  |
| Nc1nc(-c2ccccn2)nn1C(=O)c1cccnc1 | 1.61 | > 5 |  | 43 | 0.494 |  | > 5 |  |
| Nc1nc(-c2ccccn2)nn1C(=O)c1ccc(NC(=O)C(F)(F)F)cc1 | 0.142 | > 5 |  | 89 | 3.39 |  | > 5 | Ratio IC50 (Homo sapiens): 24 |
| Nc1nc(-c2ccccn2)nn1C(=O)[C@H]1CCCc2ccccc21 | 0.134 | > 5 | 67 | 96 | 0.421 | 7 | > 5 | Activity [11]: 158 Da; inhibition [12]: 70%; inhibition (Prothrombin [13]): 6% |
| Nc1nc(-c2ccccn2)nn1C(=O)c1ccccc1[N+](=O)[O-] | 1.56 |  |  | 43 | > 5 |  | > 5 |  |
| Nc1nc(-c2ccccn2)nn1C(=O)c1ccc(F)cc1 | 0.306 | > 5 | 78 | 79 | 0.481 | 8 | > 5 |  |
| Nc1nc(-c2ccccn2)nn1C(=O)c1ccc(Br)cc1 | 0.793 | > 5 | 119 | 58 | 0.239 | 16 | > 5 |  |
